Laboratory results taken from ChEMBL document CHEMBL1125789, “Synthesis and selective class III antiarrhythmic activity of novel N-heteroaralkyl-substituted 1-(aryloxy)-2-propanolamine and related propylamine derivatives” (J Med Chem, 1991).

Experiments:
Canis familiaris [1] = species: Canis familiaris; test: Maximum rate of rise of the upstroke of transmembrane potential, in canine Purkinje Fibers at a concentration of 3.0 uM at 1000 ms (simulating normal heart rate); assay type: functional; set-up: unit not given here; conditions: Canis lupus familiaris, Purkinje fiber
Summary of the method: (§1)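 Isolated canine Purkinje fiber bundles were driven by square-wave pulses 2.0 ms long at 2× threshold and equilibrated ≥1 h to steady state. Each concentration was superfused 45–60 min before recording, and action potentials were sampled at 4–6 sites per fiber in control and after drug, giving Vmax and APD to −60 mV.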

Canis familiaris [2] = species: Canis familiaris; test: repolarization to reach -60mV, in canine Purkinje Fibers at a concentration of 3.0 uM at 1000 ms (simulating normal heart rate); assay type: functional, Canis lupus familiaris, Purkinje fiber
Summary of the method: (§2)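 Purkinje fiber bundles were stimulated with square-wave current pulses of 2.0 ms at twice threshold and equilibrated for at least 1 h, or until action potential parameters were steady. Each concentration was superfused for 45-60 min to reach steady state. Action potentials were recorded at four to six sites per fiber, under control and after drug.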

Canis familiaris [3] = species: Canis familiaris; test: Maximum rate of rise of the upstroke of transmembrane potential, in canine Purkinje Fibers at a concentration of 3.0 uM at 300 ms (simulating tachycardia); assay type: functional; set-up: unit not given here; conditions: Canis lupus familiaris, Purkinje fiber; summary of the method: as §1
Canis familiaris [4] = species: Canis familiaris; test: Repolarization to reach -60mV, in canine Purkinje Fibers at a concentration of 3.0 uM at 300 ms (simulating tachycardia); assay type: functional, Canis lupus familiaris, Purkinje fiber; summary of the method: as §1
Canis familiaris [5] = species: Canis familiaris; test: Maximum rate of rise of the upstroke of transmembrane potential, in canine Purkinje Fibers at a concentration of 0.3 uM at 300 ms (simulating tachycardia); assay type: functional; set-up: unit not given here; conditions: Canis lupus familiaris, Purkinje fiber; summary of the method: as §1
Canis familiaris [6] = species: Canis familiaris; test: repolarization to reach -60mV, in canine Purkinje Fibers at a concentration of 1.0 uM at 1000 ms (simulating normal heart rate); assay type: functional, Canis lupus familiaris, Purkinje fiber; summary of the method: as §2
Canis familiaris [7] = species: Canis familiaris; test: repolarization to reach -60mV, in canine Purkinje Fibers at a concentration of 0.3 uM at 1000 ms (simulating normal heart rate); assay type: functional, Canis lupus familiaris, Purkinje fiber; summary of the method: as §2
Canis familiaris [8] = species: Canis familiaris; test: Maximum rate of rise of the upstroke of transmembrane potential, in canine Purkinje Fibers at a concentration of 0.3 uM at 1000 ms (simulating normal heart rate); assay type: functional; set-up: unit not given here; conditions: Canis lupus familiaris, Purkinje fiber; summary of the method: as §1
Canis familiaris [9] = species: Canis familiaris; test: Repolarization to reach -60mV, in canine Purkinje Fibers at a concentration of 0.3 uM at 300 ms (simulating tachycardia); assay type: functional, Canis lupus familiaris, Purkinje fiber; summary of the method: as §1
Canis familiaris [10] = species: Canis familiaris; test: Repolarization to reach -60mV, in canine Purkinje Fibers at a concentration of 1.0 uM at 300 ms (simulating tachycardia); assay type: functional, Canis lupus familiaris, Purkinje fiber; summary of the method: as §1
Canis familiaris [11] = species: Canis familiaris; test: Maximum rate of rise of the upstroke of transmembrane potential, in canine Purkinje Fibers at a concentration of 1.0 uM at 1000 ms (simulating normal heart rate); assay type: functional; set-up: unit not given here; conditions: Canis lupus familiaris, Purkinje fiber; summary of the method: as §1
Canis familiaris [12] = species: Canis familiaris; test: Maximum rate of rise of the upstroke of transmembrane potential, in canine Purkinje Fibers at a concentration of 1.0 uM at 300 ms (simulating tachycardia); assay type: functional; set-up: unit not given here; conditions: Canis lupus familiaris, Purkinje fiber; summary of the method: as §1
Canis familiaris [13] = species: Canis familiaris; test: Maximum rate of rise of the upstroke of transmembrane potential, in canine Purkinje Fibers at a concentration of 0.10 uM at 1000 ms (simulating normal heart rate); assay type: functional; conditions: Canis lupus familiaris, Purkinje fiber; summary of the method: as §1
Canis familiaris [14] = species: Canis familiaris; test: repolarization to reach -60mV, in canine Purkinje Fibers at a concentration of 0.10 uM at 1000 ms (simulating normal heart rate); assay type: functional, Canis lupus familiaris, Purkinje fiber; summary of the method: as §2
Canis familiaris [15] = species: Canis familiaris; test: Repolarization to reach -60mV, in canine Purkinje Fibers at a concentration of 0.10 uM at 300 ms (simulating tachycardia); assay type: functional, Canis lupus familiaris, Purkinje fiber; summary of the method: as §1
Canis familiaris [16] = species: Canis familiaris; test: Maximum rate of rise of the upstroke of transmembrane potential, in canine Purkinje Fibers at a concentration of 0.10 uM at 300 ms (simulating tachycardia); assay type: functional; conditions: Canis lupus familiaris, Purkinje fiber; summary of the method: as §1
Canis familiaris [17] = test: Ventricular effective refractory period by the compound in open chest anesthetized dog, after iv administration at a dose of 5.0 mg/kg.; assay type: functional, Canis lupus familiaris, Heart; set-up: unit not given here
Canis familiaris [18] = test: Heart beat by the compound in open chest anesthetized dog, after iv administration at a dose of 5.0 mg/kg.; assay type: functional, Canis lupus familiaris; set-up: unit not given here
Summary of the method: (§3)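 Hemodynamics (heart rate, mean arterial pressure) recorded in pentobarbital-anesthetized (30 mg/kg iv, 5 mg/kg per h maintenance) open-chest mongrel dogs during the refractoriness study at BCL 300 ms. Readings were taken before and after iv or intraduodenal compound and expressed as change from control.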

Canis familiaris [19] = test: Mean arterial pressure by the compound in open chest anesthetized dog, after iv administration at a dose of 5.0 mg/kg.; assay type: functional, Canis lupus familiaris, Artery; set-up: unit not given here; summary of the method: as §3
Canis familiaris [20] = test: Atrial conduction time by the compound in open chest anesthetized dog, after iv administration at a dose of 5.0 mg/kg.; assay type: functional, Canis lupus familiaris, Cardiac atrium; set-up: unit not given here
Summary of the method: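 Mongrel dogs anesthetized with sodium pentobarbital (30 mg/kg iv, then 5 mg/kg per h), chest opened, paced at BCL 300 ms. Atrial conduction time was taken as the interval between electrograms recorded at the proximal and distal sites of the atrial recording electrode array, before and after iv or intraduodenal dosing. Values are changes from control.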

Canis familiaris [21] = test: Atrial effective refractory period by the compound in open chest anesthetized dog, after iv administration at a dose of 5.0 mg/kg.; assay type: functional, Canis lupus familiaris, Cardiac atrium; set-up: unit not given here
Summary of the method: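 Open-chest mongrel dogs under sodium pentobarbital anesthesia (30 mg/kg iv plus 5 mg/kg per h), paced at basic cycle length 300 ms. Atrial effective refractory period was determined by electrical stimulation before and after iv or intraduodenal compound and reported as change from control.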

Canis familiaris [22] = test: Ventricular conduction time by the compound in open chest anesthetized dog, after iv administration at a dose of 5.0 mg/kg.; assay type: functional, Canis lupus familiaris, Heart; set-up: unit not given here
Summary of the method: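 Mongrel dogs were anesthetized with sodium pentobarbital (30 mg/kg iv, then 5 mg/kg per h), the chest opened, and the heart paced at BCL 300 ms. Compound was given iv or intraduodenally. Ventricular conduction time was taken as the interval between electrograms at the proximal and distal sites of the recording electrode array. 2-5 dogs per dose.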

SMILES	Vmax (Canis familiaris [1])	APD (Canis familiaris [2])	Vmax (Canis familiaris [3])	APD (Canis familiaris [4])	other results
COc1ccc2nc(CN(C)CC(O)COc3ccc(NS(C)(=O)=O)cc3)ccc2c1 (stereo not given)	0	54%	-6	16%	–
CN(Cc1ccc2cc(Cl)ccc2n1)CC(O)COc1ccc(NS(C)(=O)=O)cc1 (stereo not given)	0	65%	-2	29%	–
CN(Cc1ccc2ccccc2n1)CC(O)COc1ccc(-n2ccnc2)cc1 (stereo not given)	-15	39%	-11	10%	–
CN(Cc1ccc2ccccc2n1)C[C@H](O)COc1ccc(NS(C)(=O)=O)cc1	-5	54%	0	27%	Vmax (Canis familiaris [5]): -4; APD (Canis familiaris [6]): 40%; APD (Canis familiaris [7]): 22%; Vmax (Canis familiaris [8]): 9; APD (Canis familiaris [9]): 13%; APD (Canis familiaris [10]): 14%; Vmax (Canis familiaris [11]): 0; Vmax (Canis familiaris [12]): -3
CS(=O)(=O)Nc1ccc(OCCCN(Cc2ccc3cc(NS(C)(=O)=O)ccc3n2)C2CCCC2)cc1	–	–	–	–	Vmax (Canis familiaris [13]): 7; APD (Canis familiaris [14]): 30%; APD (Canis familiaris [15]): 13%; Vmax (Canis familiaris [16]): 8
Cn1c(N2CCN(CC(O)COc3ccc(NS(C)(=O)=O)cc3)CC2)nc2ccccc21 (stereo not given)	-3	83%	-9	21%	–
CS(=O)(=O)Nc1ccc(OCC(O)CN2CCN(c3ncccn3)CC2)cc1 (stereo not given)	-17	23%	-12	15%	–
CC(C)N(Cc1ccc2ccccc2n1)CC(O)COc1ccc(NS(C)(=O)=O)cc1 (stereo not given)	-10	49%	-11	30%	–
CN(Cc1nc2ccccc2n1C)CC(O)COc1ccc(NS(C)(=O)=O)cc1 (stereo not given)	7	19%	4	12%	–
CN(Cc1ccc2cc(F)ccc2n1)CC(O)COc1ccc(NS(C)(=O)=O)cc1 (stereo not given)	11	55%	8	22%	Vmax (Canis familiaris [5]): 3; APD (Canis familiaris [6]): 50%; APD (Canis familiaris [7]): 31%; Vmax (Canis familiaris [8]): 3; APD (Canis familiaris [9]): 12%; APD (Canis familiaris [10]): 19%; Vmax (Canis familiaris [11]): 5; Vmax (Canis familiaris [12]): 4
CN(Cc1ccc2ccccc2n1)CC(O)COc1ccc(-c2nn[nH]n2)cc1 (stereo not given)	-10	11%	4	4%	–
CN(CCCOc1ccc(NS(C)(=O)=O)cc1)Cc1cnc2ccccc2n1	-16	62%	-14	27%	–
CS(=O)(=O)Nc1ccc(OCC(O)CN2CCN(c3ccccn3)CC2)cc1 (stereo not given)	9	53%	12	24%	–
CN(Cc1ccc2ccccc2n1)CC(O)COc1ccc(C#N)cc1 (stereo not given)	19	41%	8	0%	–
Cc1nc2ccccc2nc1CN(C)CC(O)COc1ccc(NS(C)(=O)=O)cc1 (stereo not given)	7	17%	3	11%	–
CN(Cc1ccc2ccccc2n1)C[C@@H](O)COc1ccc(NS(C)(=O)=O)cc1	4	70%	-1	27%	Vmax (Canis familiaris [5]): -4; APD (Canis familiaris [6]): 48%; APD (Canis familiaris [7]): 25%; Vmax (Canis familiaris [8]): 9; APD (Canis familiaris [9]): 12%; APD (Canis familiaris [10]): 22%; Vmax (Canis familiaris [11]): 6; Vmax (Canis familiaris [12]): -9
Cc1nc2ccccc2nc1CN(C)CC(O)COc1ccc(-n2ccnc2)cc1 (stereo not given)	13	69%	10	24%	–
CN(Cc1cc2ccccc2o1)CC(O)COc1ccc(NS(C)(=O)=O)cc1 (stereo not given)	4	47%	16	16%	–
CN(Cc1nc2ccccc2[nH]1)CC(O)COc1ccc(NS(C)(=O)=O)cc1 (stereo not given)	1	14%	-11	3%	–
CN(CCCOc1ccc(NS(C)(=O)=O)cc1)Cc1ccc2ccccc2n1	5	45%	3	22%	VERP (Canis familiaris [17]): 30; HR (Canis familiaris [18]): -23; MBP (Canis familiaris [19]): -11; ACT (Canis familiaris [20]): -6; AERP (Canis familiaris [21]): 52; VCT (Canis familiaris [22]): 1
CN(Cc1cnc2ccccc2n1)CC(O)COc1ccc(NS(C)(=O)=O)cc1 (stereo not given)	1	26%	6	8%	–
CN(Cc1ccc2cc(NS(C)(=O)=O)ccc2n1)CC(O)COc1ccc(NS(C)(=O)=O)cc1 (stereo not given)	-6	66%	-1	18%	Vmax (Canis familiaris [5]): -2; APD (Canis familiaris [6]): 55%; APD (Canis familiaris [7]): 42%; Vmax (Canis familiaris [8]): -12; APD (Canis familiaris [9]): 13%; APD (Canis familiaris [10]): 17%; Vmax (Canis familiaris [11]): -10; Vmax (Canis familiaris [12]): -4
CN(Cc1ccc2ccccc2n1)CC(O)COc1ccc([N+](=O)[O-])cc1 (stereo not given)	0	63%	-10	27%	–
O=[N+]([O-])c1ccc(OCC(O)CN2CCN(c3ccccn3)CC2)cc1 (stereo not given)	8	29%	-19	15%	VERP (Canis familiaris [17]): 25; HR (Canis familiaris [18]): -33; MBP (Canis familiaris [19]): -33; ACT (Canis familiaris [20]): 16; AERP (Canis familiaris [21]): 69; VCT (Canis familiaris [22]): -7
